Columns and labels:
[1] = target: T1, Neutrophil elastase (Homo sapiens) (UniProt P08246); test: Compound was tested for the inactivation of human leukocyte (neutrophil) elastase(HLE)(HNE) expressed as rate constant; assay type: functional
T1 sequence (whole entry): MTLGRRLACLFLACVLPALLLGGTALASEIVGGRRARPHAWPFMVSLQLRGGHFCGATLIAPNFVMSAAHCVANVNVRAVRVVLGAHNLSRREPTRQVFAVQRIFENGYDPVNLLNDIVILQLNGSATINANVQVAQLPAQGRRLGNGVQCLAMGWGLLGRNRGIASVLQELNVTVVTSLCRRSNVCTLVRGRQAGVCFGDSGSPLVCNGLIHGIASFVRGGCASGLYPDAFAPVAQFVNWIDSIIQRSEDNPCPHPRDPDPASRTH
How it was run: (§1)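 HNE (0.1–2.0 μM) in 0.1 M Hepes, 0.5 M NaCl, pH 7.5, 25 °C, was incubated with inhibitor added from Me2SO (final 8–12% v/v). Timed aliquots were diluted 40–200-fold into MeO-Suc-Ala-Ala-Pro-Val-NA (0.1–0.125 mM), and residual activity was read at 410 nm. kobs came from ln(vt/v0) vs time and is reported as kobs/[I]. Very fast cases are lower limits.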

[2] = target: Pancreatic elastase (Sus scrofa) (UniProt P08419+P00772); test: Inactivation of porcine pancreatic elastase (PPE) expressed as rate constant.; assay type: functional
How it was run: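 PPE (0.1–2.0 μM) was incubated with inhibitor in 0.1 M Hepes, 0.5 M NaCl, pH 7.5, at 25 °C; inhibitor was added in Me2SO to a final 8–12% v/v. Aliquots taken over time were diluted 40–200-fold into Suc-Ala-Ala-Ala-NA (0.6–1.2 mM), with 4-nitroanilide release followed at 410 nm. First-order kobs came from ln(vt/v0) vs time and is given as kobs/[I].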

[3] = system: Pancreatic elastase (Sus scrofa); test: Compound was tested for the inactivation of porcine pancreatic elastase(PPE) expressed as rate constant
[4] = target: T1, Neutrophil elastase (Homo sapiens); test: Inactivation of human leukocyte (neutrophil) elastase (HLE)(HNE) as rate constant; assay type: functional; how it was run: as §1
[5] = target: T1, Neutrophil elastase (Homo sapiens); test: Inactivation of human leukocyte (neutrophil) elastase(HLE)(HNE) as rate constant; how it was run: as §1

k obs / 1 [1] [M⁻¹ s⁻¹]	second-order inactivation rate constant (kobs/[I]) [2] [M⁻¹ s⁻¹]	[I] [3] [µM]	kobs/[I] (second-order inactivation rate constant) [4] [M⁻¹ s⁻¹]	k obs / 1 [5] [M⁻¹ s⁻¹]	Structure (SMILES)
10000	20	600	–	–	COc1oc(=O)c2cc(NC(=O)OCC3c4ccccc4-c4ccccc43)ccc2c1Cl
–	2500	–	100000	–	COC(=O)Nc1cccc(C(=O)Nc2ccc3c(Cl)c(OC)oc(=O)c3c2)c1
–	2000	–	37000	–	COc1oc(=O)c2cc(NC(=O)Cc3ccccc3)ccc2c1Cl
–	100	–	66000	–	COc1oc(=O)c2cc(NC(=O)CC(CC(=O)O)c3ccccc3)ccc2c1Cl (centres undefined)
–	2200	–	43000	–	COC(=O)CCC(=O)Nc1ccc2c(Cl)c(OC)oc(=O)c2c1
–	7300	–	49000	–	COc1oc(=O)c2cc(NC(=O)Nc3ccccc3)ccc2c1Cl
–	260	–	71000	–	COc1oc(=O)c2cc(NC(=O)OCc3ccccc3)ccc2c1Cl
–	1500	–	84000	–	COc1oc(=O)c2cc(NC(=O)C(NS(=O)(=O)c3ccc(C)cc3)c3ccccc3)ccc2c1Cl (centres undefined)
–	900	–	9500	–	COc1oc(=O)c2cc(NC(=O)CCC(=O)O)ccc2c1Cl
9200	650	8.3	–	–	COc1oc(=O)c2cc(N=C=O)ccc2c1Cl
–	6300	–	54000	–	COc1oc(=O)c2cc(NC(=O)C(CC(C)C)NS(=O)(=O)c3ccc(C)cc3)ccc2c1Cl (centres undefined)
–	20	–	52000	–	COc1oc(=O)c2cc(NC(=O)C(c3ccccc3)c3ccccc3)ccc2c1Cl
–	2400	–	130000	–	COc1oc(=O)c2cc(NC(=O)CC(c3ccccc3)c3ccccc3)ccc2c1Cl
–	3100	–	66000	–	COc1oc(=O)c2cc(NC(=O)CCc3ccccc3)ccc2c1Cl
–	6500	–	200000	–	COc1oc(=O)c2cc(NC(=O)C(Cc3ccccc3)NS(=O)(=O)c3ccc(C)cc3)ccc2c1Cl (centres undefined)
–	850	8.8	–	13000	COc1oc(=O)c2cc(NC(=O)Oc3ccccc3)ccc2c1Cl
–	900	–	51000	–	COc1oc(=O)c2cc(NC(=O)CCCC(=O)O)ccc2c1Cl
–	2000	–	47000	–	CCOC(=O)Nc1ccc2c(Cl)c(OC)oc(=O)c2c1
–	2700	–	52000	–	COc1oc(=O)c2cc(NC(=O)c3ccccc3C(=O)O)ccc2c1Cl
–	2300	–	30000	–	COc1oc(=O)c2cc(NC(C)=O)ccc2c1Cl
–	2800	–	54000	–	COC(=O)CCCC(=O)Nc1ccc2c(Cl)c(OC)oc(=O)c2c1
–	7100	–	–	–	COC(=O)c1ccccc1C(=O)Nc1ccc2c(Cl)c(OC)oc(=O)c2c1
–	1300	–	36000	–	COc1oc(=O)c2cc(NC(=O)C(NS(=O)(=O)c3ccc(C)cc3)C(C)C)ccc2c1Cl (centres undefined)
–	1100	–	47000	–	COc1oc(=O)c2cc(NC(=O)C(F)(F)C(F)(F)C(F)(F)F)ccc2c1Cl
–	2500	–	55000	–	COc1oc(=O)c2cc(NC(=O)C(C)NS(=O)(=O)c3ccc(C)cc3)ccc2c1Cl (centres undefined)
–	17	–	12000	–	COc1oc(=O)c2cc(NC(=O)N(CCc3ccccc3)Cc3ccccc3)ccc2c1Cl

Source: ChEMBL document CHEMBL1125411, “Effect of the 7-amino substituent on the inhibitory potency of mechanism-based isocoumarin inhibitors for porcine pancreatic and human neutrophil elastases: a 1.85-A X-ray structure of the complex between porcine pancreatic elastase and 7-[(N-tosylphenylalanyl)amino]-4-chloro-3- methoxyisocoumarin” (J Med Chem, 1992)
